This note sets out measurements from ChEMBL document CHEMBL1127652, “An enantiospecific synthesis of the human cytomegalovirus antiviral agent [(R)-3-((2-amino-1,6-dihydro-6-oxo-9H-purin-9-yl)methoxy)-4- hydroxybutyl]phosphonic acid” (J Med Chem, 1994).

One data set concerns MRC5. Briefly: In vitro antiviral activity against Human cytomegalovirus (HCMV)strain AD169 in MRC-5 lung fibroblasts using a DNA-hybridization assay. In kind it is functional, cell-based. In short, it runs like this:
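HCMV strain AD169 grown in MRC-5 human lung fibroblasts; viral DNA read out by DNA hybridization. Each drug concentration tested in triplicate. IC50 derived by probit linear regression, and reported values span 7 to 12 independent experiments with standard errors.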

A short description of data set [1]: In vitro toxicity against burst forming unit erythroid (BFU-E). As to conditions: human, burst forming unit erythroid (BFU-E) progenitor cells.
Data set [2] can be described thus: In vitro toxicity against colony forming unit granulocyte macrophage (CFU-GM). The following applies: human. In kind it is cell-based.
For another data set, the system named is IM-9. As to the kind of experiment: The compound is evaluated for toxicity in IM-9 cells. In kind it is cell-based. As to conditions: Homo sapiens.
Another data set concerns CCRF-CEM. Briefly: The compound is evaluated for toxicity in CEM cells. Type of data set: cell-based. The following applies: Homo sapiens.
Another data set deals with MOLT-4. Briefly: The compound is evaluated for toxicity in MOLT-4 cells. As to conditions: Homo sapiens. In kind it is cell-based.

Some results are limits rather than exact numbers.

Consider `CCOP(=O)(O)CC[C@H](CO)OCn1cnc2c(O)nc(N)nc21`, for which, in the data set with MRC5, half-maximal inhibition (IC50) was put at 6.8 µM. That is a single-digit micromolar value.

Take `Nc1nc(O)c2ncn(COC(CO)CCP(=O)(O)O)c2n1` (stereo not drawn): the IC50 (as a rule, the concentration needed to halve the response being measured) is 5.6 µM in the data set with MRC5, 200 µM in data set [1] and 280 µM in data set [2].

Turning to `Nc1nc2c(ncn2CO[C@@H](CO)CCP(=O)(O)O)c(=O)[nH]1`, the IC50 in the data set with IM-9 is more than 100 µM; in the data set on MRC5, 1.7 µM; in the data set with CCRF-CEM, more than 100 µM; in data set [1] it was 126 µM; in the data set on MOLT-4, more than 100 µM; in data set [2], 96 µM.

`Nc1nc2c(ncn2COC(CO)CO)c(=O)[nH]1` [GANCICLOVIR]: the IC50 was found to be 1.7 µM in the data set with MRC5, 29 µM in data set [1] and 19 µM in data set [2].
